Published values from different studies.
Lines come from different studies, so protocols differ.
Target: Cholinesterase (BCHE, Homo sapiens, UniProt P06276)
Effect on: enzyme activity
Action: inhibitor

The IC50 of `Cn1cc(-c2cc(C(=O)NN=Cc3cccc(Br)c3)no2)c2ccccc21` is reported as > 100000 nM.
`O=[N+]([O-])c1c[nH]c(-c2n[nH]c(=S)n2/N=C/c2ccc(F)c(O)c2)c1` gave an IC50 of 9700 nM (Ellman).
With `COc1ccc(S(=O)(=O)Oc2ccc(C=NNC(=O)c3ccc(F)cc3)cc2OC)cc1` the IC50 was 76.4 nM (Ellman).
With `CSc1ccc(C=NNC(=O)c2cc(-c3cn(C)c4ccccc34)on2)cc1` the IC50 was > 100000 nM.
The IC50 of `COc1ccc(S(=O)(=O)Oc2cccc(C=NNC(=O)c3ccc(F)cc3)c2)cc1` is reported as 111 nM (Ellman).
`C#CCN(C)CCCCCOCc1ccc(CN(C)c2c3c(nc4ccccc24)CCCC3)cc1` gave an IC50 of 610 nM (Ellman).
For `O=[N+]([O-])c1c[nH]c(-c2n[nH]c(=S)n2/N=C/c2cc(O)cc(F)c2)c1`, the IC50 was 9600 nM (Ellman).
`C#CCN(C)CCCCCCCCOc1cccc(CN(C)c2c3c(nc4ccccc24)CCCC3)c1` has an IC50 of 910 nM (Ellman).
`Cc1ccc(CN2CCN(Cc3nnc(-c4ccccc4)o3)CC2)cc1` gave an IC50 of > 10000 nM (Ellman).
With `C#CCN(C)CCCCCCOCc1ccc(CN(C)c2c3c(nc4ccccc24)CCCC3)cc1` the IC50 was 430 nM (Ellman).
`CCN(CC)c1ccc(C=NNC(=O)c2ccc(F)cc2)c(OS(=O)(=O)c2ccc(OC)cc2)c1` gave an IC50 of 97.2 nM (Ellman).
`CN(C)c1ccc(/C=N/n2c(-c3cc([N+](=O)[O-])c[nH]3)n[nH]c2=S)c(O)c1` gave an IC50 of 22200 nM (Ellman).
`COc1cccc(C=NNC(=O)c2cc(-c3cn(C)c4ccccc34)on2)c1OC` has an IC50 of > 100000 nM.
With `O=[N+]([O-])c1c[nH]c(-c2n[nH]c(=S)n2/N=C/c2ccc(Br)c(Cl)c2)c1` the IC50 was 23100 nM (Ellman).
For `C#CCN(C)CCCCCOc1cccc(CN(C)c2c3c(nc4ccccc24)CCCC3)c1`, the IC50 was 330 nM (Ellman).
`Cn1cc(-c2cc(C(=O)NN=Cc3ccccc3Cl)no2)c2ccccc21` has an IC50 of > 100000 nM.
The IC50 of `C#CCN(C)CCCCCCOCc1ccc(CN(C)c2c3c(nc4ccc(C)cc24)CCCC3)cc1` is reported as 1270 nM (Ellman).
With `COc1cccc(C=NNC(=O)c2cc(-c3cn(C)c4ccccc34)on2)c1` the IC50 was > 100000 nM.
`O=[N+]([O-])c1c[nH]c(-c2n[nH]c(=S)n2/N=C/c2ccc(Cl)cc2[N+](=O)[O-])c1` gave an IC50 of 16400 nM (Ellman).
With `COc1ccc(S(=O)(=O)Oc2ccccc2C=NNC(=O)c2ccc(F)cc2)cc1` the IC50 was 114 nM (Ellman).
With `C#CCN(C)CCOc1cccc(CN(C)c2c3c(nc4ccccc24)CCCC3)c1` the IC50 was 2000 nM (Ellman).
`COc1ccc(OC)c(C=NNC(=O)c2cc(-c3cn(C)c4ccccc34)on2)c1` has an IC50 of > 100000 nM.
For `O=[N+]([O-])c1c[nH]c(-c2n[nH]c(=S)n2/N=C/c2ccc(Oc3ccccc3)cc2)c1`, the IC50 was 21100 nM (Ellman).
